From ChEMBL document CHEMBL2311431, “Synthesis and biological evaluation of some 5-arylidene-2-(1,3-thiazol-2-ylimino)-1,3-thiazolidin-4-ones as dual anti-inflammatory/antimicrobial agents” (Bioorg Med Chem, 2013)
≈ marks a conversion by molar mass, not a printed value.

Key:
[1] = Inhibition of soybean lipoxygenase assessed as inhibition of sodium linolate conversion to 13-hydroperoxylinoleic acid after 4 mins by spectrophotometry; set-up: species or system Glycine max; settings: read-out: IC50
Bacillus cereus [2] = assay: Antibacterial activity against Bacillus cereus clinical isolate after 24 hr by microdilution test; format: functional
In short: (§1)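 Broth microdilution in LB medium, about 1.0×10^4 cfu per well; compounds from 1 mg/ml stocks in 5% DMSO. Incubated 24 h. MIC is the lowest concentration with no visible growth under a binocular microscope. Run in duplicate, repeated three times.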

Escherichia coli [3] = assay: Bactericidal activity against Escherichia coli ATCC 35210 after 72 hrs by serial subcultivation method; format: functional; settings: ATCC 35210, 72 h
Listeria monocytogenes [4] = assay: Bactericidal activity against Listeria monocytogenes NCTC 7973 after 72 hrs by serial subcultivation method; format: functional; settings: NCTC 7973, 72 h
Aspergillus flavus [5] = assay: Antifungal activity against Aspergillus flavus ATCC 9643 after 72 hrs by serial dilution technique; format: functional; settings: ATCC 9643, 72 h
In short: (§2)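 Serial dilution in malt broth; compounds from 1 mg/ml stocks in 5% DMSO; 72 h at 28 °C. MIC is the lowest concentration with no visible growth under a binocular microscope. Run in duplicate, repeated three times.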

Aspergillus flavus [6] = assay: Fungicidal activity against Aspergillus flavus ATCC 9643 after 72 hrs by serial subcultivation method; format: functional; settings: ATCC 9643, 72 h
Talaromyces funiculosus [7] = assay: Antifungal activity against Penicillium funiculosum ATCC 36839 after 72 hrs by serial dilution technique; format: functional; settings: ATCC 36839, 72 h; in short: as §2
Micrococcus flavus [8] = assay: Antibacterial activity against Micrococcus flavus ATCC 10240 after 24 hr by microdilution test; format: functional; settings: ATCC 10240, 24 h; in short: as §1
Penicillium ochrochloron [9] = assay: Antifungal activity against Penicillium ochrochloron ATCC 9112 after 72 hrs by serial dilution technique; format: functional; settings: ATCC 9112, 72 h; in short: as §2
Pseudomonas aeruginosa [10] = assay: Bactericidal activity against Pseudomonas aeruginosa ATCC 27853 after 72 hrs by serial subcultivation method; format: functional; settings: ATCC 27853, 72 h
Staphylococcus aureus [11] = assay: Bactericidal activity against Staphylococcus aureus ATCC 6538 after 72 hrs by serial subcultivation method; format: functional; settings: ATCC 6538, 72 h
Aspergillus fumigatus [12] = assay: Fungicidal activity against Aspergillus fumigatus after 72 hrs by serial subcultivation method; format: functional
Mus musculus [13] = assay: Antiinflammatory activity in AKR mouse assessed as inhibition of carrageenan-induced paw edema at 0.01 mmol/kg, ip measured after 3.5 hrs of carrageenan-challenge; format: functional
In short: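 AKR mice of both sexes (pregnant females excluded), 6-10 per group, fasted during the experiment. Edema induced by intradermal 0.05 mL of 2% carrageenin into the right hind paw. Compound given at 0.01 mmol/kg ip, suspended in water with Tween-80, at the same time as carrageenin.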

[14] = biological target: T1, Prostaglandin G/H synthase 1 (Ovis aries) (UniProt P05979); assay: Inhibition of ovine COX1 assessed as inhibition of PGF2a production by enzyme immunoassay; set-up: concentration or dose not given beside the values; settings: concentration not given here
T1 sequence (whole entry): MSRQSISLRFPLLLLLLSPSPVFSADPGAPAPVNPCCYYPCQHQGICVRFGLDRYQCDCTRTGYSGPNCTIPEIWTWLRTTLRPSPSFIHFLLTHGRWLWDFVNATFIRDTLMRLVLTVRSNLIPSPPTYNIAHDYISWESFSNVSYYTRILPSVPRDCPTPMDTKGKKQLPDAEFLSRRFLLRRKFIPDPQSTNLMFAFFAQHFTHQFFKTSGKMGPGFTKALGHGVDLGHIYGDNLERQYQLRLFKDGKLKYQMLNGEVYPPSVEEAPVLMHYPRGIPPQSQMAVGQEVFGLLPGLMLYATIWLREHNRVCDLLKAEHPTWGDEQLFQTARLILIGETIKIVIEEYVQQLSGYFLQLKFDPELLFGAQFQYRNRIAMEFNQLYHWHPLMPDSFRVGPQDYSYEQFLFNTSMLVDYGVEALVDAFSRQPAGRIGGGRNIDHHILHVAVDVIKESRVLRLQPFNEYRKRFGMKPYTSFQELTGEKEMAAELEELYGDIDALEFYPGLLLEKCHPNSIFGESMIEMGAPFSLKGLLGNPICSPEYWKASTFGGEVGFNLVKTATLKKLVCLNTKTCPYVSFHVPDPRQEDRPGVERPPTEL
In short: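 Ovine COX-1 from a commercial screening kit, tested with 0.1 µM arachidonic acid, which is below the saturating level. COX-derived PGH2 is reduced by SnCl2 to PGF2a, quantified by enzyme immunoassay with a broad prostaglandin antibody. At least triplicate.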

Staphylococcus aureus [15] = assay: Antibacterial activity against Staphylococcus aureus ATCC 6538 after 24 hr by microdilution test; format: functional; settings: ATCC 6538, 24 h; in short: as §1
Aspergillus fumigatus [16] = assay: Antifungal activity against Aspergillus fumigatus after 72 hrs by serial dilution technique; format: functional; in short: as §2
Penicillium ochrochloron [17] = assay: Fungicidal activity against Penicillium ochrochloron ATCC 9112 after 72 hrs by serial subcultivation method; format: functional; settings: ATCC 9112, 72 h
Talaromyces funiculosus [18] = assay: Fungicidal activity against Penicillium funiculosum ATCC 36839 after 72 hrs by serial subcultivation method; format: functional; settings: ATCC 36839, 72 h
Listeria monocytogenes [19] = assay: Antibacterial activity against Listeria monocytogenes NCTC 7973 after 24 hr by microdilution test; format: functional; settings: NCTC 7973, 24 h; in short: as §1
Aspergillus niger [20] = assay: Fungicidal activity against Aspergillus niger ATCC 6275 after 72 hrs by serial subcultivation method; format: functional; settings: ATCC 6275, 72 h
Trichoderma viride [21] = assay: Antifungal activity against Trichoderma viride IAM 5061 after 72 hrs by serial dilution technique; format: functional; settings: IAM 5061, 72 h; in short: as §2
Mus musculus [22] = assay: Acute toxicity in AKR mouse up to 0.5 mmol/kg, ip; format: organism-based; settings: in vivo
Bacillus cereus [23] = assay: Bactericidal activity against Bacillus cereus clinical isolate after 72 hrs by serial subcultivation method; format: functional
Escherichia coli [24] = assay: Antibacterial activity against Escherichia coli ATCC 35210 after 24 hr by microdilution test; format: functional; settings: ATCC 35210, 24 h; in short: as §1
Trichoderma viride [25] = assay: Fungicidal activity against Trichoderma viride IAM 5061 after 72 hrs by serial subcultivation method; format: functional; settings: IAM 5061, 72 h
Pseudomonas aeruginosa [26] = assay: Antibacterial activity against Pseudomonas aeruginosa ATCC 27853 after 24 hr by microdilution test; format: functional; settings: ATCC 27853, 24 h; in short: as §1
Micrococcus flavus [27] = assay: Bactericidal activity against Micrococcus flavus ATCC 10240 after 72 hrs by serial subcultivation method; format: functional; settings: ATCC 10240, 72 h
Aspergillus niger [28] = assay: Antifungal activity against Aspergillus niger ATCC 6275 after 72 hrs by serial dilution technique; format: functional; settings: ATCC 6275, 72 h; in short: as §2

Compound	IC50 [1]	MIC (Bacillus cereus [2])	MBC (Escherichia coli [3])	MBC (Listeria monocytogenes [4])	MIC (Aspergillus flavus [5])	MFC (Aspergillus flavus [6])	MIC (Talaromyces funiculosus [7])	MIC (Micrococcus flavus [8])	MIC (Penicillium ochrochloron [9])	MBC (Pseudomonas aeruginosa [10])	MBC (Staphylococcus aureus [11])	MFC (Aspergillus fumigatus [12])	inhibition in vivo at 10 µmol/kg (Mus musculus [13])	inhibition [14]	MIC (Staphylococcus aureus [15])	MIC (Aspergillus fumigatus [16])	MFC (Penicillium ochrochloron [17])	MFC (Talaromyces funiculosus [18])	MIC (Listeria monocytogenes [19])	MFC (Aspergillus niger [20])	also measured
COc1ccccc1/C=C1\S/C(=N/c2nccs2)NC1=O	63 µM	31.5 µM (≈ 10 µg/mL)	63 µM (≈ 20 µg/mL)	63 µM (≈ 20 µg/mL)	23.6 µM (≈ 7.49 µg/mL)	31.5 µM (≈ 10 µg/mL)	15.8 µM (≈ 5.01 µg/mL)	31.5 µM (≈ 10 µg/mL)	15.8 µM (≈ 5.01 µg/mL)	63 µM (≈ 20 µg/mL)	63 µM (≈ 20 µg/mL)	31.5 µM (≈ 10 µg/mL)	50%	86%	31.5 µM (≈ 10 µg/mL)	15.8 µM (≈ 5.01 µg/mL)	31.5 µM (≈ 10 µg/mL)	31.5 µM (≈ 10 µg/mL)	31.5 µM (≈ 10 µg/mL)	31.5 µM (≈ 10 µg/mL)	MIC (Trichoderma viride [21]): 15.8 µM (≈ 5.01 µg/mL); Activity (Mus musculus [22]): Non-toxic; MBC (Bacillus cereus [23]): 31.5 µM (≈ 10 µg/mL); MIC (Escherichia coli [24]): 31.5 µM (≈ 10 µg/mL); MFC (Trichoderma viride [25]): 31.5 µM (≈ 10 µg/mL); MIC (Pseudomonas aeruginosa [26]): 31.5 µM (≈ 10 µg/mL); MBC (Micrococcus flavus [27]): 31.5 µM (≈ 10 µg/mL); MIC (Aspergillus niger [28]): 15.8 µM (≈ 5.01 µg/mL)
Cc1cnc(/N=C2\NC(=O)/C(=C/c3ccc([N+](=O)[O-])cc3)S2)s1	79 µM	29 µM (≈ 10 µg/mL)	232 µM (≈ 80.4 µg/mL)	29 µM (≈ 10 µg/mL)	15.8 µM (≈ 5.47 µg/mL)	31.5 µM (≈ 10.9 µg/mL)	15.8 µM (≈ 5.47 µg/mL)	29 µM (≈ 10 µg/mL)	15.8 µM (≈ 5.47 µg/mL)	116 µM (≈ 40.2 µg/mL)	232 µM (≈ 80.4 µg/mL)	31.5 µM (≈ 10.9 µg/mL)	55.4%	68%	116 µM (≈ 40.2 µg/mL)	15.8 µM (≈ 5.47 µg/mL)	31.5 µM (≈ 10.9 µg/mL)	31.5 µM (≈ 10.9 µg/mL)	29 µM (≈ 10 µg/mL)	31.5 µM (≈ 10.9 µg/mL)	MIC (Trichoderma viride [21]): 15.8 µM (≈ 5.47 µg/mL); Activity (Mus musculus [22]): Non-toxic; MBC (Bacillus cereus [23]): 29 µM (≈ 10 µg/mL); MIC (Escherichia coli [24]): 116 µM (≈ 40.2 µg/mL); MFC (Trichoderma viride [25]): 31.5 µM (≈ 10.9 µg/mL); MIC (Pseudomonas aeruginosa [26]): 29 µM (≈ 10 µg/mL); MBC (Micrococcus flavus [27]): 29 µM (≈ 10 µg/mL); MIC (Aspergillus niger [28]): 15.8 µM (≈ 5.47 µg/mL)
COc1ccc(OC)c(/C=C2\S/C(=N/c3nccs3)NC2=O)c1	52 µM	232 µM (≈ 80.6 µg/mL)	464 µM (≈ 161 µg/mL)	230 µM (≈ 79.9 µg/mL)	290 µM (≈ 101 µg/mL)	348 µM (≈ 121 µg/mL)	7.3 µM (≈ 2.54 µg/mL)	232 µM (≈ 80.6 µg/mL)	58 µM (≈ 20.2 µg/mL)	406 µM (≈ 141 µg/mL)	348 µM (≈ 121 µg/mL)	348 µM (≈ 121 µg/mL)	26%	85%	232 µM (≈ 80.6 µg/mL)	233 µM (≈ 80.9 µg/mL)	116 µM (≈ 40.3 µg/mL)	58 µM (≈ 20.2 µg/mL)	58 µM (≈ 20.2 µg/mL)	290 µM (≈ 101 µg/mL)	MIC (Trichoderma viride [21]): 58 µM (≈ 20.2 µg/mL); Activity (Mus musculus [22]): Non-toxic; MBC (Bacillus cereus [23]): 348 µM (≈ 121 µg/mL); MIC (Escherichia coli [24]): 406 µM (≈ 141 µg/mL); MFC (Trichoderma viride [25]): 348 µM (≈ 121 µg/mL); MIC (Pseudomonas aeruginosa [26]): 290 µM (≈ 101 µg/mL); MBC (Micrococcus flavus [27]): 290 µM (≈ 101 µg/mL); MIC (Aspergillus niger [28]): 232 µM (≈ 80.6 µg/mL)
